This note sets out measurements from ChEMBL document CHEMBL1671816, “Design and synthesis of oxymatrine analogues overcoming drug resistance in hepatitis B virus through targeting host heat stress cognate 70” (J Med Chem, 2011).

A value given as a limit tells only on which side of the number the result lay.

Data set [1] has as its system Hepatitis B virus (human). As to the kind of experiment: Antiviral activity against HBV in human HepG2(2.2.15) cells assessed as reduction of viral DNA level after 9 days by RT-PCR analysis. Particulars: HepG2 2.2.15, 216 h.
In a further data set the test system is HepG2 2.2.15. As to the kind of experiment: Inhibition of Hsc70 mRNA expression in human HepG2(2.2.15) cells at 100 ug/ml after 24 hrs by RT-PCR analysis. Format: functional. The note with it: HepG2 2.2.15, 24 h. In outline: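 HepG2.2.15 cells seeded at 5 × 10^4 per well in Opti-MEM with 10% FBS, grown for one day, then exposed to compound at 100 μg/mL for 24 h. Total RNA isolated with TRIZOL. Hsc70 mRNA measured by real-time RT-PCR with GAPDH as the reference gene.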

Data set [2] is described as follows: Cytotoxicity against human HepG2(2.2.15) cells after 9 days. Format: cell-based. Particulars: read-out: TC50. The gist of the method: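 Cytotoxicity in HepG2.2.15 cells cultured for 9 days at 37 °C, seeded at 2 × 10^4 per well. TC50 is the concentration killing 50% of cells relative to untreated controls.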
The subject of data set [3] is Hepatitis B virus. Nature of the data set: Antiviral activity against lamivudine-resistant HBV infected in human Huh7.5 cells assessed as reduction of viral replication at 0.16 ug/ml after 36 hrs. In kind it is functional. The note with it: Huh-7, 36 h. In outline: (§1)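 Huh7.5 cells (2 × 10^5/well) were plated, incubated overnight, then transiently transfected for 24 h with pcDNA3.1 carrying wild-type or lamivudine-resistant HBV (rtL180M + rtM204V). After a PBS wash they got fresh medium with drug (0.16 μg/mL for line 6, 37 μg/mL for line 7) for 36 h. HBV DNA replicative intermediate was measured by real-time PCR; experiment run twice, mean and SD.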

Data set [4] has as its system Hepatitis B virus. As to the kind of experiment: Antiviral activity against wild type HBV infected in human Huh7.5 cells assessed as reduction of viral replication at 0.16 ug/ml after 36 hrs. Format: functional. The note with it: Huh-7, 36 h. In outline:
(§2)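 Huh7.5 cells (DMEM, 10% inactivated FBS, 1% pen-strep) plated at 2 × 10^5 per well, incubated overnight, then transiently transfected for 24 h with pcDNA3.1 carrying the full wild-type or lamivudine-resistant (rtL180M + rtM204V) HBV genome. After a PBS wash, treated in fresh medium for 36 h. Replicative-intermediate HBV DNA measured by real-time PCR. Run twice; mean and SD.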

Data set [5] relates to Hepatitis B virus. As to the kind of experiment: Antiviral activity against lamivudine-resistant HBV infected in human Huh7.5 cells assessed as reduction of viral replication at 37 ug/ml after 36 hrs. Particulars: Huh-7, 36 h, read-out: INH. In kind it is functional. In outline:
as §1

The subject of data set [6] is Mus musculus. Nature of the data set: Acute toxicity in ICR mouse assessed as liver function at up to 750 mg/kg, po after 7 days. Format: organism-based. Also noted: dose 750 mg/kg, route oral. Particulars: in vivo, 168 h. In outline:
(§3)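 Male and female ICR mice (22.0 ± 1.0 g), 10 per group (5 male, 5 female), given a single oral dose of 0 (1% polysorbate-80 in saline), 250, 500 or 750 mg/kg. Survival and body weight were monitored for 7 days. Blood was then drawn for AST, ALT, BUN and CRE as liver and kidney function markers.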

For data set [7], the system named is Hepatitis B virus. As to the kind of experiment: Antiviral activity against wild type HBV infected in human Huh7.5 cells assessed as reduction of viral replication at 37 ug/ml after 36 hrs. Particulars: Huh-7, 36 h, read-out: INH. In kind it is functional. The gist of the method:
as §2

Data set [8] relates to Mus musculus. Nature of the data set: Acute toxicity in ICR mouse assessed as change in body weight at up to 750 mg/kg, po after 7 days. In kind it is organism-based. Also on record: dose 750 mg/kg, route oral. The note with it: in vivo, 168 h. The gist of the method:
as §3

A short description of data set [9]: Acute toxicity in po dosed ICR mouse assessed as mortality after 7 days. Format: organism-based. The note with it: in vivo. The gist of the method:
as §3

Data set [10] concerns Mus musculus. As to the kind of experiment: Acute toxicity in ICR mouse assessed as mortality at up to 750 mg/kg, po after 7 days. In kind it is organism-based. Also on record: dose 750 mg/kg, route oral. The note with it: in vivo, 168 h. The gist of the method: as §3
Data set [11] relates to Mus musculus. Nature of the data set: Acute toxicity in ICR mouse assessed as kidney function at up to 750 mg/kg, po after 7 days. The note with it: in vivo, 168 h. Also on record: dose 750 mg/kg, route oral. Format: organism-based. In outline: as §3

Take `COC1CC(=O)N2C[C@@H]3CCCN4CCC[C@@H]([C@H]34)[C@H]2C1` (stereo not given in full): the concentration for half-maximal inhibition (IC50) (commonly the point on the concentration scale where inhibition reaches its midpoint) in data set [1] was 121 µM. The compound also displayed an inhibition at 100 µg/mL with HepG2 2.2.15 of 48.6%. Besides, the CC50 at 216 h in [2] was 1110 µM.

As to `COC1C[C@@H]2[C@H]3CCCN4CCC[C@@H](CN2C(=O)C1OC)[C@@H]34` (stereo not given in full), the inhibition at 100 µg/mL with HepG2 2.2.15 is 39.3%.

Turning to `CCOC(=O)OC1C[C@@H]2[C@H]3CCCN4CCC[C@@H](CN2C(=O)C1OC(=O)OCC)[C@@H]34` (stereo not given in full), the inhibition at 100 µg/mL with HepG2 2.2.15 was < 10%.

Turning to `O=C(OC1CC(=O)N2C[C@@H]3CCCN4CCC[C@@H]([C@H]34)[C@H]2C1)c1ccccc1` (stereo not given in full), the IC50 in data set [1] was 16.3 µM. The inhibition at 100 µg/mL in the data set with HepG2 2.2.15 was determined as 51%. Also, the CC50 at 216 h in data set [2] amounted to 236 µM.

Take `O=C1C=CC[C@@H]2[C@H]3CCC[N+]4([O-])CCC[C@@H](CN12)[C@@H]34` (stereo not given in full) [OXYSOPHOCARPINE]: the inhibition at 100 µg/mL in the data set on HepG2 2.2.15 was 15.3%.

Take `COC1=CC[C@@H]2[C@H]3CCCN4CCC[C@@H](CN2C1=O)[C@@H]34`: the inhibition at 100 µg/mL in the data set on HepG2 2.2.15 was 39.7%.

For `CC(=O)OC1C[C@@H]2[C@H]3CCCN4CCC[C@@H](CN2C(=O)C1O)[C@@H]34.Cl` (stereo not given in full), in data set [1], the half-maximal inhibitory concentration (IC50) stood at 346 µM. The compound also returned an inhibition at 100 µg/mL with HepG2 2.2.15 of 37.1%. Further, the CC50 at 216 h in data set [2] is > 1000 µM.

With `O=C1C(OCc2ccccc2)C(OCc2ccccc2)C[C@@H]2[C@H]3CCCN4CCC[C@@H](CN12)[C@@H]34` (stereo not given in full), the concentration for half-maximal inhibition (IC50) in [1] is 2.76 µM. Further, the inhibition at 100 µg/mL with HepG2 2.2.15 was 45.4%. Also, the CC50 at 216 h in data set [2] came out at 37 µM.

For the compound `O=C1CC(OCc2ccccc2)C[C@@H]2[C@H]3CCCN4CCC[C@@H](CN12)[C@@H]34` (stereo not given in full), in data set [1], the IC50 is 14.4 µM. Besides, the inhibition at 100 µg/mL with HepG2 2.2.15 came out at 24.7%. Further, the CC50 at 216 h in [2] amounted to 136 µM.

In the case of `O=C1C(O)C(O)C[C@@H]2[C@H]3CCCN4CCC[C@@H](CN12)[C@@H]34` (stereo not given in full) [13,14-DIHYDROXYMATRINE], the IC50 in [1] worked out at 47.1 µM. The compound also registered an inhibition at 100 µg/mL in the data set with HepG2 2.2.15 of 38.9%. Also, the CC50 at 216 h in data set [2] was > 1000 µM.

For the compound `Cl.O=C(CCl)OC1C[C@@H]2[C@H]3CCCN4CCC[C@@H](CN2C(=O)C1O)[C@@H]34` (stereo not given in full), in data set [1], the IC50 stood at 14 µM. In addition, the inhibition at 100 µg/mL with HepG2 2.2.15 was determined as 88.2%. Also, the CC50 at 216 h in data set [2] stood at 1100 µM.

In the case of `O=C1CC(C[N+](=O)[O-])C[C@@H]2[C@H]3CCCN4CCC[C@@H](CN12)[C@@H]34` (stereo not given in full), in data set [1], the IC50 was determined as 54.5 µM. In the data set with HepG2 2.2.15, this compound yielded an inhibition at 100 µg/mL of 35.8%. The CC50 at 216 h in [2] is > 1000 µM.

For `Cl.O=C(OC1C[C@@H]2[C@H]3CCCN4CCC[C@@H](CN2C(=O)C1O)[C@@H]34)c1ccccc1` (stereo not given in full), in data set [1], the IC50 came out at 42.6 µM. In the data set on HepG2 2.2.15, this compound came in with an inhibition at 100 µg/mL of 34.5%. In [2], the CC50 at 216 h worked out at 136 µM.

In the data set with HepG2 2.2.15, `O=C(OC1C[C@@H]2[C@H]3CCCN4CCC[C@@H](CN2C(=O)C1OC(=O)c1ccc(F)c([N+](=O)[O-])c1)[C@@H]34)c1ccc(F)c([N+](=O)[O-])c1` (stereo not given in full) came in with an inhibition at 100 µg/mL of 30.8%.

For `Nc1ccn([C@@H]2CS[C@H](CO)O2)c(=O)n1` [LAMIVUDINE], the inhibition at 0.16 µg/mL came to 28% in the data set with Hepatitis B virus [3] and 64% with Hepatitis B virus [4].

As to `CC(Cl)C(=O)OC1C[C@@H]2[C@H]3CCCN4CCC[C@@H](CN2C(=O)C1O)[C@@H]34.Cl` (stereo not given in full), in [1], the IC50 was 592 µM. Further, in the data set with HepG2 2.2.15, the inhibition at 100 µg/mL came out at 48.6%. In addition, the CC50 at 216 h in data set [2] was > 1000 µM.

In the case of `CCOC(=O)OC1C[C@@H]2[C@H]3CCCN4CCC[C@@H](CN2C(=O)C1O)[C@@H]34` (stereo not given in full), the half-maximal inhibitory concentration (IC50) in [1] was determined as 23.9 µM. For the same compound, in the data set with HepG2 2.2.15, the inhibition at 100 µg/mL came to 54.8%. Also, the CC50 at 216 h in data set [2] was found to be 1000 µM.

Consider `O=C1CCC[C@@H]2[C@H]3CCCN4CCC[C@@H](CN12)[C@@H]34` [MATRINE], for which, in the data set with HepG2 2.2.15, the inhibition at 100 µg/mL was 52.4%.

Consider `O=C1CC(O)C[C@@H]2[C@H]3CCCN4CCC[C@@H](CN12)[C@@H]34` (stereo not given in full) [13-HYDROXYMATRINE], for which the inhibition at 100 µg/mL in the data set with HepG2 2.2.15 came out at 50.4%.

`O=C1C=CC[C@@H]2[C@H]3CCCN4CCC[C@@H](CN12)[C@@H]34` [SOPHOCARPINE] had an inhibition at 100 µg/mL in the data set with HepG2 2.2.15 of 21.6%.

Turning to `O=C(O)P(=O)(O)O` [FOSCARNET], in data set [1], the IC50 turned out to be 106 µM. Moreover, the CC50 at 216 h in data set [2] is > 1000 µM.

`O=C1CCC[C@@H]2[C@H]3CCC[N+]4([O-])CCC[C@@H](CN12)[C@@H]34` (stereo not given in full) [OXYMATRINE] registered an inhibition at 100 µg/mL in the data set on HepG2 2.2.15 of 55%.

Take `CCOC1CC(=O)N2C[C@@H]3CCCN4CCC[C@@H]([C@H]34)[C@H]2C1` (stereo not given in full): the inhibition at 37 µg/mL in the data set on Hepatitis B virus [5] is 35%; in the data set with Hepatitis B virus [7] it was 32%. The IC50 in data set [1] stood at 9.55 µM. Besides, the Activity result in the data set with Mus musculus [6], with Mus musculus [8], with Mus musculus [10] and in the data set with Mus musculus [11] was “Non-toxic” each time. In the data set on HepG2 2.2.15, this compound displayed an inhibition at 100 µg/mL of 74.1%. For the same compound, the CC50 at 216 h in data set [2] was determined as 481 µM. In addition, the median lethal dose (LD50) (in general, the dose expected to kill half of the subjects tested) at 168 h in data set [9] was > 750 mg/kg.

Regarding `CNC1CC(=O)N2C[C@@H]3CCCN4CCC[C@@H]([C@H]34)[C@H]2C1` (stereo not given in full), the IC50 in data set [1] was 168 µM. The inhibition at 100 µg/mL with HepG2 2.2.15 was 40.1%. Also, in data set [2], the CC50 at 216 h was > 1000 µM.

As for `O=C(OC1C[C@@H]2[C@H]3CCCN4CCC[C@@H](CN2C(=O)C1O)[C@@H]34)c1ccc(F)c([N+](=O)[O-])c1` (stereo not given in full), the inhibition at 100 µg/mL in the data set with HepG2 2.2.15 came to 43.4%.
